Rows were chosen to be rich in hits. Some 2.3% of all compounds tested hit in one or more screens of this group.
TRPC6 inhibitor = blocks the mouse TRPC6 cation channel; Q61143; HEK293-TRPC6, membrane potential dye, ACh-evoked depolarization; hits give low values; B-score at 10 µM; 310,000 compounds, 1.1% hits; AID 2553;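 active = B-score under library mean minus 3 SD, initial fluorescence not abnormally high, positive integrated signal ratio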;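 also: B-score derived from integrated fluorescence ratio over the kinetic read; more negative B-score means stronger inhibition of depolarization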
Target sequence (Q61143 whole entry, looked up): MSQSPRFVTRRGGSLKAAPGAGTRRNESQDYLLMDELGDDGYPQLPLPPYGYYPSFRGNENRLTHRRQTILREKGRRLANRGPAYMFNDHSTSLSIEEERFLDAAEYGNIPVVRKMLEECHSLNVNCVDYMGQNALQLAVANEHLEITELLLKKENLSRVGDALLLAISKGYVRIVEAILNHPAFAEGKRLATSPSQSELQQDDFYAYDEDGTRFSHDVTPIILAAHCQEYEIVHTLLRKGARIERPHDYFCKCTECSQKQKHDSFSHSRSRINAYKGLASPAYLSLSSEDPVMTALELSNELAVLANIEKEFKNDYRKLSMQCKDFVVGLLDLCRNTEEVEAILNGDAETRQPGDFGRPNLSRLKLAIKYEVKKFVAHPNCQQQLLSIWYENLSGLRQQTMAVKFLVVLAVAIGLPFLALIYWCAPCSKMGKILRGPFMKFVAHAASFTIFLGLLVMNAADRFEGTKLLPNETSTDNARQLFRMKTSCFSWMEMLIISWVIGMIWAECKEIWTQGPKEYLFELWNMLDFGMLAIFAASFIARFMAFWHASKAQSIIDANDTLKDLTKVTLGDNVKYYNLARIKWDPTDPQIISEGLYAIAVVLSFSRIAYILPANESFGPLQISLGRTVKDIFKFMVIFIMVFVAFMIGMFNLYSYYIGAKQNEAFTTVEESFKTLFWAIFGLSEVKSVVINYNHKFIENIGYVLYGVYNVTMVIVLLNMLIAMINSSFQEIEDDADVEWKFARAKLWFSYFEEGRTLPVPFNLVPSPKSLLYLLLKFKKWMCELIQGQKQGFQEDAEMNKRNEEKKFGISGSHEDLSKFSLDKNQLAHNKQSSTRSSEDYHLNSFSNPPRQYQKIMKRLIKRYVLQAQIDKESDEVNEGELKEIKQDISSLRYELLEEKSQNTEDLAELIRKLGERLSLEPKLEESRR
TRPC6 activator = mouse TRPC6 channel activation | HEK293-TRPC6 membrane potential dye fluorescence; hits give high values | B-score at 10 µM | 310,000 compounds, 0.13% hits | AID 2550;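 active = B-score of the integrated fluorescence ratio above library mean plus 3 SD, and starting fluorescence ratio within library mean plus 5 SD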;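 also: higher score means more depolarization so channel activation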
TRPC4 inh = TRPC4 (mouse) channel inhibition; Q9QUQ5; B-score at 10 µM; 300,000 compounds, 0.39% hits; HEK293 TRPC4beta/mu-opioid, DAMGO-evoked Fluo4 calcium flux; hits give low values;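 active = B-score over 3 SD under the library average, no early fluorescence shift, positive overall ratio signal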
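System: stable TRPC4beta/mu-opioid receptor HEK293 cells; Dosing: single-point compound dosing; Measured by: Fluo4 Ca2+ flux fluorescence; Read-out basis: per-well B score of integrated baseline-normalized Fluo4 ratio.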
TRPC4 potent = allosteric potentiators of mouse TRPC4 channel; HEK293 TRPC4beta/mu-opioid, DAMGO EC20, Fluo-4 Ca2+ flux; hits give high values; B-score at 10 µM; Q9QUQ5; 310,000 compounds, 0.42% hits;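 active = B-score of calcium response area above 5 SD of library B-scores, with initial fluorescence ratio within 5 SD of library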
TRPC4 act = activators of mouse TRPC4 channel; HEK293 TRPC4beta/mu-opioid, Fluo4 calcium fluorescence; hits give high values; 310,000 compounds, 0.49% hits; Q9QUQ5; B-score at 10 µM;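 active = B-score above 5 SD of library B-scores, and initial fluorescence ratio not above library mean plus 5 SD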;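 also: positive B-score marks a calcium rise read as TRPC4 activation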
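Assay system: HEK293 stable line with TRPC4beta plus mu-opioid receptor. Times: dye 45 min RT, read 110 s. Measured by: kinetic Fluo4 calcium fluorescence. Measure: B score of integrated ratio. Controls: assay buffer as low control, maximal DAMGO as high control.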
Hits are given with their value; i = inactive; ! = a repeat was not active.

SMILES	TRPC6 inhibitor	TRPC6 activator	TRPC4 inh	TRPC4 potent	TRPC4 act
CCCCN1C(=O)C(C2c3ccccc3C(=O)N2Cc2ccccc2)C(=O)NC1=S (stereo unspecified)	i	i	i	i	i
CCCOP(=O)(OCCC)C(NC(=O)c1cc(OC)c(OC)c(OC)c1)c1ccccc1 (stereo unspecified)	i	i	i	i	i
COc1ccc(CNCCc2c[nH]c3ccccc23)c(OC)c1C	i	i	i	i	182
Cc1ccc2c(c1)N(C(C)C(=O)N1CCC3(CC1)OCCO3)C(=O)CO2 (stereo unspecified)	i	i	i	i	i
CC/C(=N\Nc1ccccc1)c1c(O)n(-c2ccccc2)c(=O)[nH]c1=O	i	i	i	i	i
CC(CN(C)C1CCN(C)CC1)c1ccccc1 (stereo unspecified)	i	i	i	i	i
O=C(Cc1ccccc1)N1CCN(Cc2cccc(Br)c2)CC1	i	i	-5	i	i
O=C(C(=O)N1CCOCC1)c1cn(Cc2ccccc2F)c2ccccc12	i	i	i	i	i
CCOC(=O)C1(c2ccccc2)CCN(CCC(C#N)(c2ccccc2)c2ccccc2)CC1	i	i	i	i	94
Cc1ccc2c(c1)C1CN(C)CCC1N2C(=O)c1cn(-c2ccccc2)nc1-c1ccccc1 (stereo unspecified)	i	i	i	23	i
Cc1ccc2c(c1)C1CN(C)CCC1N2C(=O)c1cccnc1Cl (stereo unspecified)	i	i	i	i	i
O=C(Cc1ccc(Br)cc1)N1CCN(Cc2ccccc2)CC1	i	i	i	i	i
O=[N+]([O-])c1ccc(N2CCNCC2)cc1N1CCCCCC1	i	i	i	18	i
N=c1c[n+](CC23CC4CC(CC(C4)C2)C3)[n-]o1	i	i	i	i	211
c1ccc2c(CCNC3CCCCC3)c[nH]c2c1	i	i	i	i	i
CCC(C)C12CN3CCN(CC(C)(C3)C1=O)C2 (stereo unspecified)	i	i	i	i	i
Cn1cnc(CCN)c1	i	i	i	i	143
COc1ccc(C(CNC(=O)CCc2ccsc2)N(C)C)cc1 (stereo unspecified)	i	i	i	i	108
COC(=O)C(O)(c1ccc(NC(=S)NC(=O)c2ccc(Cl)cc2Cl)cc1)C(F)(F)F (stereo unspecified)	i	i	i	i	i
Cc1ccc(-c2cc(-c3ccccc3)cc(-c3ccccc3)[n+]2-c2ccc(C(=O)O)cc2)cc1	i	i	i	i	i
O=P(Nc1ccccc1Cl)(c1ccccc1)c1nc2c(s1)CCCC2 (stereo unspecified)	i	i	i	14	i
CCOC(=O)C1(c2ccccc2)CCN(CC(=O)Nc2ccc(C)cc2)CC1	i	i	-8	i	i
COc1ccc(Br)cc1CN1CCN(C(=O)Cc2ccccc2)CC1	i	i	-6	i	i
FC(F)(F)c1ccc(CN2CCNCC2)cc1	i	i	i	17	i
CC(=NCCCn1ccnc1)c1c(O)n(C2CCCCC2)c(=O)[nH]c1=O	i	i	i	i	i
SMILES	TRPC6 inhibitor	TRPC6 activator	TRPC4 inh	TRPC4 potent	TRPC4 act
Cc1c(C(=O)Nc2ccccc2)c2cc(O)ccc2n1Cc1ccccc1	i	i	i	i	i
NC(N)=N/N=C/c1ccc(N(c2ccccc2)c2ccccc2)cc1	i	i	i	i	86
FC(F)(F)c1ccccc1N1CC1c1ccncc1 (stereo unspecified)	i	i	i	i	i
CC/C(=N\Nc1ccccc1)c1c(O)n(C)c(=O)n(C)c1=O	i	i	-6	13	i
O=c1[nH]c(=O)n(CCc2ccccc2)c(O)c1C=NC1CC1	i	i	i	14	i
CCOC(=O)C1(CCc2ccccc2)CCN(Cc2cccc3c2OCO3)CC1	i	i	-6	i	i
COc1cc(C(=O)OC2C[C@H]3CC[C@@H](C2)N3C)ccc1O (stereo partly specified)	i	i	i	i	i
CC[C@@H](CO)NC(=O)[C@@H]1C=C2c3cccc4c3c(cn4C)C[C@H]2N(C)C1	i	i	i	i	154!
CN(C)CCCN=Cc1c(O)n(CCc2ccccc2)c(=O)[nH]c1=O	i	i	i	i	i
Cc1cc(NC(=O)CCl)no1	i	i	i	i	i
Nc1ccccc1-[n+]1c(-c2ccccc2)cc(-c2ccccc2)cc1-c1ccccc1	i	i	i	25	i
COc1ccccc1N1CCN(Cc2cnc(-c3ccccc3)[nH]2)CC1	i	i	i	i	i
Cc1ccccc1OCCCn1cc(C(=O)C(=O)N2CCOCC2)c2ccccc21	i	i	i	i	i
CNc1ccc2oc(C[C@H]3O[C@@]4(CC[C@H]3C)O[C@H]([C@H](C)C(=O)c3ccc[nH]3)[C@H](C)C[C@H]4C)nc2c1C(=O)O	i	i	i	i	148
CN(C)C1(CNC(=O)Nc2ccc(Cl)c(Cl)c2)CCCCC1	i	i	i	i	91
CCc1ccc(CN2CCN(Cc3cc(Br)ccc3O)CC2)cc1	i	i	i	i	i
CN1CCN(c2ccc([N+](=O)[O-])c(N)c2)CC1	i	i	i	10	i
CCOC(=O)C1(CCOc2ccccc2)CCN(Cc2ccccc2OC)CC1	i	i	i	i	i
OC(CNC1CCCCC1)C(F)(F)F (stereo unspecified)	i	i	i	i	i
COC(=O)C(O)(c1ccc(NC(=S)NC(=O)c2ccc(Cl)cc2Cl)c(C)c1)C(F)(F)F (stereo unspecified)	i	i	i	32	i
CC1(C)CC(N(CCc2ccccc2)Cc2ccccc2)CCO1 (stereo unspecified)	i	i	-6	i	i
CCC(=O)C(CCN1CCOCC1)(c1ccccc1)c1ccccc1	i	i	i	i	62
CCC(COC(=O)c1cc(OC)c(OC)c(OC)c1)(c1ccccc1)N(C)C (stereo unspecified)	i	i	i	i	54!
c1ccc2[nH]c(CCNC3CCCCC3)nc2c1	i	i	i	i	65
c1ccc(C2NCCc3[nH]cnc32)cc1 (stereo unspecified)	i	i	i	i	i
SMILES	TRPC6 inhibitor	TRPC6 activator	TRPC4 inh	TRPC4 potent	TRPC4 act
CCC(CO)NC(=O)C1C=C2c3cccc4[nH]cc(c34)CC2N(C)C1 (stereo unspecified)	i	i	i	i	73
Cc1cc(OC(=O)N(C)C)nc(SCc2c(Cl)cccc2Cl)n1	i	i	i	11	i
CCC(=O)OC1(c2cccc(C)c2)CC(C)N(C)CC1C (stereo unspecified)	i	i	i	i	68
O=P(Nc1c(Cl)cccc1Cl)(c1ccccc1)c1nc2c(s1)CCCC2 (stereo unspecified)	i	i	i	i	i
CN1C2CCC1CC(OC(=O)c1cc(Cl)cc(Cl)c1)C2 (stereo unspecified)	i	i	i	13	i
CCC(C)NC(=O)CN1C(=O)CN=C(c2ccccc2)c2ccccc21 (stereo unspecified)	i	i	i	i	i
c1cc2c(cc1CN1CCNCC1)OCO2	i	i	i	i	i
Clc1ccc(CN2CCNCC2)cc1	i	i	i	i	54
Oc1ccc2c3c1O[C@H]1c4oc5ccccc5c4C[C@@]4(O)[C@@H](C2)N(CC2CC2)CC[C@]314	i	i	-6	i	i
CSc1ccc(C(=O)C2CCCN(CCCn3cccn3)C2)cc1 (stereo unspecified)	i	i	i	i	83

From PubChem BioAssay
